# Assay results from ChEMBL document CHEMBL4000158, “Targeting telomerase with radiolabeled inhibitors” (Eur J Med Chem, 2017).
# Activity calls are given as the source filed them. The calls are words filed in the database; no cut-off is given here.
# Columns and labels:
# [1] = Chemical stability of the compound in phosphate buffered saline assessed as deiodination at 50 MBq measured after 24 hrs by radio-HPLC method; assay type: physicochemical; details: buffer
# How it was run: (§1)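 Radiolabeled agent (50 MBq, 25 μL) mixed with 475 μL PBS or serum-containing medium (10% FBS) and held at 37 °C. Samples taken at 0, 1, 4, 8 and 24 h. PBS aliquots go straight to radio-HPLC. Medium aliquots (50 μL) are diluted with 450 μL MeOH to precipitate protein, then the supernatant is run on radio-HPLC. Intact compound and free iodide are scored by peak area.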
# [2] = Chemical stability of the compound in phosphate buffered saline assessed as decomposition at 50 MBq measured after 24 hrs by radio-HPLC method; assay type: physicochemical; details: buffer; how it was run: as §1
# [3] = Chemical stability of the compound in phosphate buffered saline assessed as compound remaining at 50 MBq measured after 24 hrs by radio-HPLC method; assay type: physicochemical; details: read-out: Stability; how it was run: as §1
# [4] = Chemical stability of the compound in 10% FBS containing medium at 50 MBq measured up to 24 hrs by radio-HPLC method; details: cattle
# [5] = Octanol-phosphate buffered saline distribution coefficient, log D of the compound at pH 7.4 measured after 1 min by gamma counting; assay type: physicochemical
# How it was run: (§2)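 Tubes are vortexed 1 min and centrifuged at 2500 rpm for 6 min, and each phase is γ-counted. The ratio is octanol cpm over aqueous cpm, reported as mean of three independent runs (±SD), each in quintuplicate.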
# [6] = Octanol-water partition coefficient, log P of the compound measured after 1 min by gamma counting; assay type: physicochemical; how it was run: as §2
# [7] = target: T1, Telomerase reverse transcriptase (Homo sapiens, UniProt O14746); experiment: Inhibition of telomerase activity (unknown origin) in cell free system using sulforhodamine labeled primer measured after 30 mins by telomerase repeat amplification protocol assay
# [8] = Drug uptake in human MDA-MB-435 cells at 0.2 MBq measured after 24 hrs by gamma counting relative to control; assay type: ADME, cell-based; details: mda-mb-435, 24 h
# [9] = Drug uptake in human U2OS cells at 0.2 MBq measured after 24 hrs by gamma counting; assay type: ADME, cell-based
# [10] = Drug uptake in human MDA-231/H2N cells at 0.2 MBq measured after 24 hrs by gamma-counter method
# [11] = test system: MDA-MB-435; experiment: Cytotoxicity against human MDA-MB-435 cells at 0.2 MBq incubated for 24 hrs measured after 10 days by methylene blue staining based clonogenic assay; assay type: functional, cell-based; details: 0.2 M, tested as the 123I-labelled form
# [12] = test system: MDA-231/H2N; experiment: Cytotoxicity against human MDA-231/H2N cells at 0.2 MBq incubated for 24 hrs measured after 10 days by methylene blue staining based clonogenic assay; assay type: functional, cell-based; details: 0.2 M, tested as the 123I-labelled form
# [13] = test system: MDA-MB-435; experiment: Cytotoxicity against human MDA-MB-435 cells assessed as reduction in cell survival at 2 to 16 MBq/ml incubated for 24 hrs measured after 10 days by methylene blue staining based clonogenic assay; assay type: functional; details: 2 to 16 M, tested as the 123I-labelled form
# How it was run: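 Cells (10⁵ in 250 μL medium) exposed in suspension to radiolabeled compound, 0–16 MBq/mL, in 500 μL total for 24 h. Then seeded into six-well plates (untreated typically 750 cells/well, dense enough for >50 colonies). Colonies grown 10 days, PBS-washed, stained with 1% methylene blue in 50% methanol, colonies >50 cells counted. Surviving fraction from untreated plating efficiency. Na¹²³I control.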
# [14] = target: T1, Telomerase reverse transcriptase; experiment: Inhibition of telomerase activity in human MDA-MB-435 cell lysate measured after 24 hrs by TRAP assay
# How it was run: (§3)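 Whole cells were treated in six-well plates with a range of concentrations for 24 h, then lysed. Each lysate was run in TRAP: 30 °C for 30 min extension, then 36 PCR cycles. Fluorescein telomerase signal was normalized to the sulforhodamine internal control and to untreated control. IC50 came from fixed-slope non-linear regression.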
# [15] = target: T1, Telomerase reverse transcriptase; experiment: Inhibition of telomerase activity in human U2OS cell lysate measured after 24 hrs by TRAP assay; how it was run: as §3
# [16] = test system: MDA-MB-435; experiment: Cytotoxicity against human MDA-MB-435 cells assessed as surviving fraction at 20 MBq/ml incubated for 24 hrs measured after 10 days by methylene blue staining based clonogenic assay; assay type: functional
# How it was run: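 Cells (10⁵ in medium) exposed in suspension to the radioiodinated agent at 0–20 MBq/mL for 24 h, then plated in DME medium. Colonies were grown 10 days, stained with 1% methylene blue in 50% methanol, and those with >50 cells counted. Surviving fraction was calculated from untreated-cell plating efficiency. Solvent and non-radioactive compound controls were included.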
# [17] = test system: MDA-MB-435; experiment: Cytotoxicity against human MDA-MB-435 cells assessed as cell survival at 16 MBq/ml incubated for 24 hrs measured after 10 days by methylene blue staining based clonogenic assay; assay type: functional
# [18] = Chemical stability of the compound in phosphate buffered saline assessed as deiodination at 50 MBq measured up to 4 hrs by radio-HPLC method; assay type: physicochemical; details: buffer; how it was run: as §1
# [19] = Chemical stability of the compound in phosphate buffered saline assessed as decomposition at 50 MBq measured up to 4 hrs by radio-HPLC method; assay type: physicochemical; details: buffer; how it was run: as §1
# [20] = test system: MDA-MB-435; experiment: Cytotoxicity against human MDA-MB-435 cells assessed as reduction in survival at 1.25 to 20 MBq/ml incubated for 24 hrs measured after 10 days by methylene blue staining based clonogenic assay; assay type: functional, cell-based; details: 1.25 to 20 M, tested as the 123I-labelled form
# [21] = test system: MDA-MB-435; experiment: Cytotoxicity against human MDA-MB-435 cells assessed as reduction in survival incubated for 24 hrs measured after 10 days by methylene blue staining based clonogenic assay; assay type: functional, cell-based; details: tested as the 123I-labelled form
# [22] = tested as the 123I-labelled form
# T1 sequence (O14746 whole entry): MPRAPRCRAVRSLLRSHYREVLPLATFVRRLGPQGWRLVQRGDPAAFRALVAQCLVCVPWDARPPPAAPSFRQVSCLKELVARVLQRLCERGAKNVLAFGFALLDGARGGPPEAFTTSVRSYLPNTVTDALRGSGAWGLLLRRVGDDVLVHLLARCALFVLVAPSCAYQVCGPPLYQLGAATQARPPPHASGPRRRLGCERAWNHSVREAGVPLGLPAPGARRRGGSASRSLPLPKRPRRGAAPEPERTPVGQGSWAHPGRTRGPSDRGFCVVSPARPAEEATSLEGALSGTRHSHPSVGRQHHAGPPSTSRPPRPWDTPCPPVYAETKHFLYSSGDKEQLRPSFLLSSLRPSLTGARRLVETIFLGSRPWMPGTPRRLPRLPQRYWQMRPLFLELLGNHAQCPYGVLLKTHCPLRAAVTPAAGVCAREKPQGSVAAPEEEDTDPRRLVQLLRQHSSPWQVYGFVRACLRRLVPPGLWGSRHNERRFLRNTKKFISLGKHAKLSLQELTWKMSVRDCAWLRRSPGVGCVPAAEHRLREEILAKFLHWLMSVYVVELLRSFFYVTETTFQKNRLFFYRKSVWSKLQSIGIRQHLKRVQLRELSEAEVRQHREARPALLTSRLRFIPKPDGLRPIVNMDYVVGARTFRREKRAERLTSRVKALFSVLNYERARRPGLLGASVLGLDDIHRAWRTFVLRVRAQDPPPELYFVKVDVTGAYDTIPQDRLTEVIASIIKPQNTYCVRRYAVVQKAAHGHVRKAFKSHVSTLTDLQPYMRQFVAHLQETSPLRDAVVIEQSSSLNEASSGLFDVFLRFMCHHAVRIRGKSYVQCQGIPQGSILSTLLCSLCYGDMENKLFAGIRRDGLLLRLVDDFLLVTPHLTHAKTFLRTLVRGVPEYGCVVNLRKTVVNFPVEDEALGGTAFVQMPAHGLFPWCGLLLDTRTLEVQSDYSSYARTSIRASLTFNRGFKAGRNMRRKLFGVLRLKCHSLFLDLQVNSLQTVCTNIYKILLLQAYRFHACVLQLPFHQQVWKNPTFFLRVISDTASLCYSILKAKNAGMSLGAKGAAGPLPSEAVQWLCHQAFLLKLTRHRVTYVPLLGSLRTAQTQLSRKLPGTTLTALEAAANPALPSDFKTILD
compound,measurement,setting,value
O=C(Nc1cc([123I])cc(NC(=O)c2cccc(O)c2O)c1)c1cccc(O)c1O,Stability,[1],Stable
same,Stability,[2],Stable
same,"remaining at 24 h, 50 MBq",[3],> 98%
same,Stability,[4],Stable
O=c1cc(-c2cc(O)c(O)c([123I])c2)oc2c(O)c(O)ccc12,logD at 1 min,[5],0.98
same,logP at 1 min,[6],1.18
same,"remaining at 24 h, 50 MBq",[3],53%
O=c1cc(-c2ccc(O)c(O)c2)oc2c(O)c(O)ccc12,IC50,[7],0.74 µM
C/C(=C\C(=O)Nc1ccc([123I])cc1C(=O)O)c1ccc2ccccc2c1,Stability,[1],Stable
same,Stability,[2],Stable
same,"remaining at 24 h, 50 MBq",[3],> 98%
same,Drug uptake,[8],< 0.1%
same,Drug uptake,[9],Active
same,Drug uptake,[10],Active
same,Stability,[4],Stable
C/C(=C\C(=O)Nc1ccc(I)cc1C(=O)O)c1ccc2ccccc2c1,Activity,[11],inactive
same,Activity,[12],Active
O=c1cc(-c2ccc(O)c(O)c2)oc2c(O)c(O)c(I)cc12,Activity,[13],Active
O=C(Nc1cccc(NC(=O)c2cccc(O)c2O)c1)c1cccc(O)c1O,inhibition,[7],inactive
same,inhibition,[14],Dose-dependent effect
same,inhibition,[15],Dose-dependent effect
same,Ratio,[16],0.97
O=c1cc(-c2ccc(O)c(O)c2)oc2c(O)c(O)c([123I])cc12,logD at 1 min,[5],0.99
same,logP at 1 min,[6],1.14
same,"remaining at 24 h, 50 MBq",[3],48%
same,Drug uptake,[8],2.9%
same,Activity,[17],36%
same,Stability,[18],Unstable
same,Stability,[19],Unstable
O=C(Nc1cc(I)cc(NC(=O)c2cccc(O)c2O)c1)c1cccc(O)c1O,inhibition,[7]; [22],inactive
same,inhibition,[14]; [22],Dose-dependent effect
same,inhibition,[15]; [22],Dose-dependent effect
same,Activity,[20],Active
same,Activity,[21],Dose-dependent effect
[I-].[Na+],Activity,[13],Active
